In the library only some 3.5% were active in any assay of this set; here they are far more common.
PAFAH1B2 inh – PAFAH1B2 enzyme inhibitors, primary screen, biochemical, fluorescence polarization, human | Platelet-activating factor acetylhydrolase IB subunit alpha2 (Homo sapiens), P68402 | recombinant PAFAH1B2, FP-rhodamine activity probe | inhibition, % at 3.39 µM | 1.2% of 340,000 active | AID 492953, 2010;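 active = inhibition above the mean of all tested compounds plus 3 SD, cut at about 24% in these data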;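 also: 0% = enzyme with DMSO and 100% = wells lacking PAFAH1B2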
PAFAH1B3 FP inh – PAFAH1B3 enzyme inhibitors, primary screen, biochemical, fluorescence polarization, human; recombinant PAFAH1B3, FP-rhodamine probe; inhibition, % at 3.39 µM; 0.28% of 340,000 active; Platelet-activating factor acetylhydrolase IB subunit alpha1 (Homo sapiens), Q15102;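 active = inhibition above the screen-wide average of all tested compounds plus 3 SD, cut at about 25% in these data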;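 also: 0% = enzyme with DMSO only and 100% = wells lacking PAFAH1B3 protein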
PREPL inh – PREPL enzyme inhibitors, primary screen, biochemical, fluorescence polarization. inhibition, % at 5.96 µM. recombinant PREPL, fluorescence polarization activity-based probe. Prolyl endopeptidase-like (Homo sapiens), Q4J6C6. 0.68% of 320,000 active; in the data active = inhibition above about 43%;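 also: 0% = enzyme with DMSO and 100% = wells lacking enzyme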
PAFAH2 FP inh – PAFAH2 enzyme inhibitors, primary screen, biochemical, fluorescence polarization, human; Platelet-activating factor acetylhydrolase 2, cytoplasmic (Homo sapiens), Q99487; recombinant PAFAH2, FP-rhodamine activity probe; inhibition, % at 3.39 µM; 0.99% of 340,000 active; AID 492956, 2010;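 active = inhibition above the mean over all tested compounds plus 3 SD, cut at about 30% in these data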;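 also: inhibitors block probe labeling of enzyme so polarization drops; 0% = enzyme with DMSO and 100% = wells lacking PAFAH2 protein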
Apaf1 inhib – inhibitors of human Apaf-1 apoptosome, primary screen, biochemical, DEVD-Rh110 fluorescence, uHTS | AID 489030, 2010 | 0.71% of 330,000 active | inhibition, % at 20 µM | reconstituted apoptosome caspase-3 activity; active = inhibition of at least 40% at 20 µM;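 also: plate controls were DMSO wells for no effect and DEVD-CHO caspase inhibitor wells for full effect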
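Medium: Hepes buffer, pH 7.5 / System: biochemical Apaf-1 apoptosome reconstitution / Measured by: Rh110 fluorescence, excitation 480 nm, emission 540 nm / Times: compound with Apaf-1, dATP, procaspase-3 30 min, then 50 min reaction, room temperature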
pPAFAH inh – pPAFAH enzyme inhibitors, primary screen, biochemical, fluorescence polarization, human | recombinant pPAFAH, FP-rhodamine probe fluorescence polarization | inhibition, % at 3.39 µM | 1.5% of 330,000 active | AID 463082, 2010;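 active = inhibition above the mean inhibition across the screen plus 3 SD, cut at about 25% in these data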;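 also: inhibitors block binding of the rhodamine activity-based probe so polarization drops; 0% = enzyme with DMSO and 100% = wells lacking pPAFAH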
PAFAH2 confirm – PAFAH2 enzyme inhibitors, confirmation, biochemical, fluorescence polarization, human; inhibition, % at 3.39 µM; 65% of 2,300 active; recombinant PAFAH2, FP-rhodamine activity probe; AID 493030, 2011; shares compounds with PAFAH2 FP inh;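 active = mean inhibition over three repeats above a set limit taken from the earlier primary screen, cut at about 30% in these data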;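 also: inhibitor blocks binding of rhodamine activity probe so polarization falls; 0% = enzyme with DMSO and 100% = wells lacking PAFAH2 protein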
An asterisk follows results filed as active; / = no result shown.

SMILES	PAFAH1B2 inh	PAFAH1B3 FP inh	PREPL inh	PAFAH2 FP inh	Apaf1 inhib	pPAFAH inh	PAFAH2 confirm
COc1ccc2c(c1OC)C(=O)OC2	1	-1	12	0	-10	4	/
O=C(COC(=O)c1cccs1)NCCCc1ccccc1	4	1	-3	47*	5	5	28
Cc1ccc(C2CC(=O)N3CN(c4ccc(Br)cc4)CSC3=C2C#N)o1 (centres undefined)	4	6	21	32*	27	56*	9
O=S(=O)(Nc1ccc(Cl)cc1)c1cccc2nsnc12	7	5	-5	3	9	7	/
CCN(c1ccccc1)S(=O)(=O)c1ccc(Cl)c(NC(=O)COC(=O)C2CC2C)c1 (centres undefined)	-2	7	-1	79*	15	21	76*
Nc1ccc(C(=O)OCC(=O)Nc2ccc3c(c2)OCO3)cc1[N+](=O)[O-]	8	9	7	65*	4	5	49*
O=C1C[C@@H]2c3c(cccc3CN1Cc1ccccc1F)C[C@@H](O)[C@H]2O	7	2	/	-1	/	/	/
O=C(O)c1ccc(Cl)cc1Nc1nc2cc(Cl)ccc2o1	21	-1	9	15	/	23	/
COC(=O)c1sccc1NC(=O)CC1C(=O)NCCN1C(=O)Nc1ccccc1 (centres undefined)	-5	1	1	3	-24	5	/
Cc1cc(=O)[nH]c(NCCO)n1	-1	4	6	-6	5	-5	/
O=C(NCc1ccccc1F)c1cccs1	3	5	-1	-2	-4	-1	/
O=C(COC(=O)C1C2CC3OC(=O)C1C3C2)Nc1cccc(C(F)(F)F)c1 (centres undefined)	-2	10	15	71*	7	7	78*
CCOC(=O)C1=C(N)Oc2cc(O)ccc2C1c1ccc([N+](=O)[O-])cc1 (centres undefined)	6	-2	4	-1	-1	0	/
Cc1ccc(-c2csc3ncnc(N4CCN(S(=O)(=O)c5cccs5)CC4)c23)cc1	-2	-2	2	-4	17	-5	/
COc1cc(/C=C/C(=O)OCC(=O)NCc2ccc(F)cc2)ccc1O	4	5	7	69*	-3	9	56*
CCN(CC)S(=O)(=O)c1cccc(NC(=O)COC(=O)/C=C/c2ccco2)c1	0	1	2	33*	2	15	24
Cc1ccc(S(=O)(=O)NCCC(=O)OCC(=O)Nc2cccc(Cl)c2)cc1	2	-4	1	-6	0	16	/
Cc1cccc(COc2ncnc3nc[nH]c23)c1	-4	7	-1	9	1	3	/
CCOC(=O)c1[nH]c2ccccc2c1NC(=O)CC	8	-9	12	0	2	-2	/
CC(NC(=O)COC(=O)/C=C/c1ccco1)c1ccccc1 (centres undefined)	6	1	-5	49*	-2	1	38*
O=C(COC(=O)c1ccc2c(c1)OCO2)Nc1cccc(F)c1	0	-3	16	81*	9	7	84*
Cc1sc2ncnc(N/N=C/c3ccc(O)cc3)c2c1C	4	6	24	5	7	10	/
O=C(COc1ccc2c3c(c(=O)oc2c1)CCC3)Nc1ccccn1	2	-1	4	2	-12	-1	/
Oc1ccc(/C=N/Nc2cc(N3CCOCC3)nc(N3CCOCC3)n2)cc1	0	1	29	0	11	-5	/
Cc1snnc1C(=O)NC(=S)Nc1ccccc1	4	7	2	-2	-11	4	/
SMILES	PAFAH1B2 inh	PAFAH1B3 FP inh	PREPL inh	PAFAH2 FP inh	Apaf1 inhib	pPAFAH inh	PAFAH2 confirm
O=C(COC(=O)/C=C/c1ccccc1)NCC1CCCO1 (centres undefined)	3	-1	-5	37*	-19	11	23
COc1ccccc1NC(=O)/C(C#N)=C/c1cccn1C	2	-1	-2	-3	-22	4	/
CC12CCC(C(=O)N(CSC(=S)N/N=C\c3ccccc3O)C1=O)C2(C)C (centres undefined)	11	5	20	38*	-1	5	25
O=C1C2(CCCC13COC(c1ccc(O)cc1)OC3)COC(c1ccc(O)cc1)OC2 (centres undefined)	/	/	11	/	-127	-1	/
CCCCNC(=O)COC(=O)c1ccc(NC(C)=O)cc1	5	8	20	70*	-1	4	54*
CCN(c1ccc(NC(=O)COC(=O)/C=C/c2cccs2)cc1)C(C)C	3	3	6	42*	16	10	24
CCCOc1cccc(-c2nn(-c3ccccc3)cc2/C=C(\C#N)C(=O)NCCCn2ccnc2)c1	7	4	-10	-1	17	2	/
COc1ccccc1OCc1ccc(C(=O)Nc2cc(OC)c(OC)c(OC)c2)o1	4	5	/	3	-5	/	/
O=C(COC(=O)c1ccco1)Nc1cc(S(=O)(=O)N2CCCCC2)ccc1Cl	3	5	11	55*	8	1	46*
COCCNC(=O)COC(=O)c1ccc(OCC(=O)Nc2ccccc2OC)c(OC)c1	3	12	11	32*	-6	1	19
O=C(COC(=O)c1ccc(Br)cc1)NCCC1=CCCCC1	3	8	-33	31*	6	19	32*
COc1ccc(CN2C(=O)c3cccnc3C2=O)cc1S(=O)(=O)N1CCOc2ccc(Cl)cc21	-1	9	-9	30*	-3	0	18
CCCCNc1c(-c2ccc(SC(C)CC)c(OC)c2)nc2ccc(C)cn12 (centres undefined)	8	10	10	4	27	23	/
COc1ccc(C(=O)OCCN=C2NS(=O)(=O)c3ccccc32)cc1OC	0	14	15	43*	-11	3	23
COc1cc2nc(-c3cccs3)oc(=O)c2cc1OC	0	17	-4	41*	-10	-2	23
CCOc1ccc(NC(=O)C2C(C(=O)O)C3(Cl)C(Cl)=C(Cl)C2(Cl)C3(Cl)Cl)cc1 (centres undefined)	/	/	-5	/	25	8	/
CCCCNC(=O)COC(=O)c1ccc(C)c(NC(=O)c2ccco2)c1	-2	1	2	50*	-8	4	45*
Cc1ccc(S(=O)(=O)N2CCOCC2)cc1NC(=O)COC(=O)c1ccc(Cl)s1	6	6	22	44*	12	3	32*
